# Data as given in paper PMC3821739 (Organic & biomolecular chemistry, 2013).
# Like-named read-outs stand apart in the source and are kept apart here.
# Experiments:
# HIV-1 RRE IIB RNA [1] = experiment: Dot blot assay, dissociation constant with wild-type RRE IIB RNA; assay type: binding; conditions: for loss of binding affinity compared to BPBA1: RRE IIB
# RRE = conditions: cited from earlier work
# hexaloop RNA = experiment: Dot blot assay with RRE IIB variant hexaloop RNA; assay type: binding, HIV-1
# stem B deleted RNA = experiment: Dot blot assay with RRE IIB variant stem B deleted RNA; assay type: binding, HIV-1
# [2] = molecular target: loop B/bulge A deleted RNA; experiment: Dot blot assay with RRE IIB variant loop B/bulge A deleted RNA; assay type: binding, HIV-1
# [3] = system: loop A(A-G)/B/bulge A deleted RNA; experiment: Dot blot assay with RRE IIB variant loop A; assay type: binding, HIV-1
# [4] = system: stem A/loop A deleted RNA; experiment: Dot blot assay with RRE IIB variant stem A/loop A deleted RNA; assay type: binding, HIV-1
# [5] = system: loop A/B/bulge A deleted RNA; experiment: Dot blot assay with RRE IIB variant loop A/B/bulge A deleted RNA; assay type: binding, HIV-1
# RRE IIB DNA = experiment: Dot blot assay with DNA of the same RRE IIB sequence; assay type: binding, HIV-1
# RRE IIB = experiment: RNase protection; assay type: binding, HIV-1; conditions: on ice
# How it was run: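 5′-³²P-labelled RRE-IIB (10 nM) mixed with unlabelled RRE-IIB (200 nM), refolded at 95 °C for 3 min, then snap-cooled on ice. Test compound added in 10 mM Tris pH 7, 100 mM KCl, 10 mM MgCl₂, then 4 hr on ice. Digestion on ice: RNase V1 0.002 U for 10 min; T1 1 U or A 20 ng for 1 hr. Stopped by precipitation, run on 12% urea PAGE with an alkaline-hydrolysis ladder, autoradiography.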
# HIV-1 RRE IIB RNA [6] = conditions: read-out: binding affinity (Kd) of hit BPBA; dot blot; cited from earlier work
molecule,measurement,setting,value
WKKGKBBAYWY [LPBA1],loss of binding affinity compared to BPBA1,HIV-1 RRE IIB RNA [1],> 50 fold
Ac(WKK)*KBBAYWY [LPBA3],loss of binding affinity compared to BPBA1,HIV-1 RRE IIB RNA [1],> 50 fold
WKKWKKGKBBAYWY [LPBA4],loss of binding affinity compared to BPBA1,HIV-1 RRE IIB RNA [1],at least 5 fold
WKKGKBBAYWYWKK [LPBA5],loss of binding affinity compared to BPBA1,HIV-1 RRE IIB RNA [1],at least 5 fold
NC[C@@H]1O[C@H](O[C@H]2[C@@H](O)[C@H](O[C@@H]3[C@@H](O)[C@H](N)C[C@H](N)[C@H]3O[C@H]3O[C@H](CN)[C@@H](O)[C@H](O)[C@H]3N)O[C@@H]2CO)[C@H](N)[C@@H](O)[C@@H]1O [neomycin B],binding to RRE,RRE,submicromolar
(WKK)2*KBBAYWY [BPBA1],Kd,"HIV-1 RRE IIB RNA [1]; read-out: observed Kd in the presence of competing tRNA, 10-fold molar excess of bacterial tRNA relative to RRE IIB",2.1 µM
same,increase of Kd compared to the wild type,hexaloop RNA,~ 3 fold
same,Kd,stem B deleted RNA,3.7 µM
same,Kd,[2],8.7 µM
same,lower affinity relative to RRE IIB,[2],6 fold
same,lower affinity relative to RRE IIB,[3],> 10 fold
same,lower affinity relative to RRE IIB,[4],> 10 fold
same,loss in binding affinity / selectivity relative to RRE IIB,[5],> 75 fold
same,selectivity toward RNA over DNA,RRE IIB DNA; RRE IIB RNA versus RRE IIB DNA,23 fold
same,Kd,RRE IIB DNA; read-out: dissociation constant,31.8 ± 6.6 µM
same,protection of RRE IIB from cleavage by RNase A,RRE IIB; BPBA1 up to 20 µM,"visibly protected U7, C21, and U36"
same,protection of RRE IIB from cleavage by RNase T1,RRE IIB; BPBA1 up to 20 µM,no noticeable changes in band intensity
same,protection of RRE IIB from cleavage by RNase V1,"RRE IIB; region A16 through G19, BPBA1 0.2 µM to 20 µM",concentration dependent protection
same,Kd,HIV-1 RRE IIB RNA [6],1.4 µM
